# Measured values from different studies.
# Each line is one published result; the experiments were not run side by side.
# Target: 5'-AMP-activated protein kinase catalytic subunit alpha-2 (PRKAA2, Homo sapiens, UniProt P54646)
SMILES,assay,conditions,remaining binding [%]
CCN1CCN(Cc2ccc(C(=O)Nc3ccc(C)c(Oc4ccc5c(c4)CC(=O)N5)c3)cc2C(F)(F)F)CC1,"binding, competition with immobilised ligand",1 µM,100
O=C(NCCCN1CCOCC1)c1ccc(Nc2nccc(-c3cc4ccccc4s3)n2)cc1,"binding, competition with immobilised ligand",1 µM,41
N[C@H]1CCN(c2nccc(-c3cnn4ncccc34)n2)C1,binding,1 µM,100
CC1=C(C#N)[C@@H](c2ccc3[nH]nc(C)c3c2)C(C#N)=C(c2ccc(Cl)cc2)N1,"cell-free assay, competition with immobilised ligand",1 µM,95.3
O=C(NCC1CCOCC1)c1n[nH]cc1NC(=O)c1c(F)cccc1F,"binding, competition with immobilised ligand",1 µM,100
COc1ccnn2ncc(-c3ccnc(N(C)C)n3)c12,binding,1 µM,79
CNC(=O)Nc1ccc2c(c1)CC[C@@]21OC(=O)N(CC(=O)N(Cc2ccc(F)cc2)[C@@H](C)C(F)(F)F)C1=O,"cell-free assay, competition with immobilised ligand",1 µM,99
c1cncc(-c2cccc(Nc3nccc(NC4CCCCC4)n3)c2)c1,"binding, competition with immobilised ligand",10 µM,23
CCC(=O)N[C@@H]1CC[C@H](C(=O)N(C)c2ccc(-c3nc4ccccc4o3)cc2)C1,"cell-free assay, competition with immobilised ligand",1 µM,74
C[C@@H]1CCN(c2nccc(-c3cnn4ncccc34)n2)C1,binding,1 µM,74
CNC(=O)[C@@H]1CC[C@@H](n2c(-c3ccc4cnccc4c3)nc3ccc(C(=O)NCc4cccc(C(N)=O)c4)cc32)C1,"binding, competition with immobilised ligand",1 µM,91
Cc1nc(N2CC[C@@H](O)C2)ncc1-c1cc(C(F)(F)F)cc2[nH]ncc12,"cell-free assay, competition with immobilised ligand",1 µM,100
CN(C)c1ncc(F)c(-c2cnn3ncccc23)n1,binding,1 µM,100
Cc1c(NC(=O)c2cc(C(N)=O)nc3cc(F)ccc23)c(C(F)(F)F)nn1Cc1ccc(C(C)(C)C)cc1,"cell-free assay, competition with immobilised ligand",1 µM,100
c1cnn2ncc(-c3ccnc(N4CCC45COC5)n3)c2c1,binding,1 µM,91
C=CC(=O)N1CCC(C(=O)NCC(=O)N2CCN(c3nc(-c4cnc(N)nc4C(F)F)nc(N4CCOCC4)n3)CC2)CC1,"binding, competition with immobilised ligand",1 µM,100
FC(F)(F)Oc1cccc(-c2cnc3ccc(-c4ccncc4)nn23)c1,"cell-free assay, competition with immobilised ligand",5 µM,80
Cc1cnc(Nc2ccc(C(=O)N3CCC(N4CCCC4)CC3)cc2)nc1-c1cc2ccccc2s1,"binding, competition with immobilised ligand",1 µM,7
C[C@@H](c1ccc(-n2cnc3c(N)ncnc32)cc1)N1CCc2nn(C)c(Cc3ccccc3)c2C1=O,"binding, competition with immobilised ligand",0.1 µM,100
CC(=O)c1c(NS(C)(=O)=O)c2cc(-c3ccc(Cl)cc3)c(-c3ccc(Cl)cc3Cl)nc2n(C)c1=O,"cell-free assay, competition with immobilised ligand",1 µM,85
CN(CCCC(F)(F)F)c1nccc(-c2cnn3ncccc23)n1,binding,1 µM,100
O=C(c1ccc(Nc2nccc(-c3cc4ccccc4s3)n2)cc1)N1CCC(N2CCCC2)CC1,"binding, competition with immobilised ligand",1 µM,31
